SENP1 FRET inh: inhibitors of human SENP1 SUMO protease catalytic domain; recombinant SENP1 catalytic domain, CyPet-SUMO1-YPet FRET cleavage; inhibition, % at 10 µM; 360,000 tested, 0.21% active;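 active = inhibition at least 30% at 10 µM, raw YFP signal under a set limit, fluorescence ratio 0.5 to 1.5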;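 also: 0% = enzyme with DMSO and 100% = no enzyme wells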
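Test system: human SENP1 catalytic domain; medium: Tris pH 8 buffer plus EDTA, NaCl, BME, BSA, NP40, catalase; incubation: 50 min reaction at room temperature; technique: FRET, CFP and YFP emission; controls: no-enzyme low control and enzyme-plus-DMSO high control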
AHR activator: activators of human aryl hydrocarbon receptor; AHR-responsive luciferase reporter cells, luminescence; activation, % at 5 µM; 320,000 tested, 2.5% active; in the data active = activation above about 47%;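 also: 0% = vehicle wells and 100% = reference agonist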
Target sequence (P35869 whole entry, looked up): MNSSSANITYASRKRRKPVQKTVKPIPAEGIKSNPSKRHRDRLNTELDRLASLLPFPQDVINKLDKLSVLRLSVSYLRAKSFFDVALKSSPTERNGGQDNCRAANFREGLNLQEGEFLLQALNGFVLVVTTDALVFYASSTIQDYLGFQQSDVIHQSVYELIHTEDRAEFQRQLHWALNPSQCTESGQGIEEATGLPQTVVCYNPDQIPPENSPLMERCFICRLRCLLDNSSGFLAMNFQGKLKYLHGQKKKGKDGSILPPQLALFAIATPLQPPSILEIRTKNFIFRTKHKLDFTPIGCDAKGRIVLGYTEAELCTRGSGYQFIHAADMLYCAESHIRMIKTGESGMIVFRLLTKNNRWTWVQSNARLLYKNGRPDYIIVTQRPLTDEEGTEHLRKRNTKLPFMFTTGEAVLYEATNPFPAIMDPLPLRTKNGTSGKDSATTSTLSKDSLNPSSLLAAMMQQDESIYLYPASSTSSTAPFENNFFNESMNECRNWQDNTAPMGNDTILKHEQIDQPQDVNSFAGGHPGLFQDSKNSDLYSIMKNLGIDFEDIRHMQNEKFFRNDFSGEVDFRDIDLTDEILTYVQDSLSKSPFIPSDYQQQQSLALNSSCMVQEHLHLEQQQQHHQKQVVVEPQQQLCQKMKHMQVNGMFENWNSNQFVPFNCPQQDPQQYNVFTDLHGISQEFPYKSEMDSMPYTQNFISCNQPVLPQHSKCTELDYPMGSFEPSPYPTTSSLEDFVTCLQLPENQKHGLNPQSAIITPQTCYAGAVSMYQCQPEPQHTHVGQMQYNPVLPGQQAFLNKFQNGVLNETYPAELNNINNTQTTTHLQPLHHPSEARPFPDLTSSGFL
HDAC3 inhib: human HDAC3 inhibition; 320,000 tested, 0.15% active; O15379; inhibition, % at 8.3 µM; recombinant HDAC3, fluorogenic peptide/trypsin coupled, fluorescence; in the data active = inhibition above about 26%, passing the limit was not always enough
CTSL1 counter-1: blocks F. hepatica cathepsin L1 in PFM18AAP counter-screen; recombinant F. hepatica cathepsin L1, Z-Leu-Arg-MCA fluorescence; inhibition, % at 5.96 µM; 300,000 tested, 0.49% active;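 active = inhibition above the mean of all tested compounds plus 3 SD, set per screening campaign, cut at about 17% in these data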;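 also: 0% = plate median of test compound wells and 100% = 1 µM Z-Phe-Ala-diazomethylketone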
PfM18AAP inh-1: PfM18AAP enzyme inhibition; 290,000 tested, 1.2% active; recombinant PfM18AAP, H-Glu-NHMec fluorogenic cleavage; inhibition, % at 7.35 µM; AID 1822;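 active = inhibition above the campaign mean inhibition over all tested compounds plus 3 SD, cut at about 28% in these data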;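 also: 0% = plate median of test compound wells and 100% = 2 mM ZnCl2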
FXN GAA850 act: increases GAA850 frataxin promoter reporter activity. HEK293 lucGAA850 FXN promoter luciferase reporter, 24 h; percent of 10 µM SAHA response. activation, % at 6 µM. 360,000 tested, 0.56% active;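 active = activation above the average of all compounds screened plus 3 SD, cutoff fixed separately per campaign, cut at about 7.5% in these data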;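 also: 0% = DMSO wells and 100% = 10 µM SAHA wells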
PfM18AAP inh-2: PfM18AAP inhibition, confirmation; inhibition, % at 7.35 µM; AID 2170; recombinant PfM18AAP, H-Glu-NHMec fluorogenic cleavage; shares compounds with PfM18AAP inh-1; 2,400 tested, 28% active;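 active = mean inhibition over replicate wells above the hit cutoff set for the earlier primary screen, cut at about 29% in these data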;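 also: 0% = median of test compound wells and 100% = 2 mM ZnCl2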
CTSL1 counter-2: counter-screen for PFM18AAP inhibitors: confirmation of human cathepsin L inhibitors; shares compounds with PfM18AAP inh-1; purified cathepsin L1, Z-Leu-Arg-MCA fluorescence; inhibition, % at 5.96 µM; 2,400 tested, under 10 active; AID 2178;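 active = average inhibition across replicates above the hit cutoff set in the earlier primary screen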;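 also: 0% = median of test compound wells and 100% = Z-Phe-Ala-diazomethylketone 1 µM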
* = called active by the depositor; nt = no result shown. This is a sample that favours compounds with a hit; in the whole collection about 4.2% have one here.

SMILES	SENP1 FRET inh	AHR activator	HDAC3 inhib	CTSL1 counter-1	PfM18AAP inh-1	FXN GAA850 act	PfM18AAP inh-2	CTSL1 counter-2
Cc1cccc(C(=O)NC(=S)NNC(=O)c2cccs2)c1	3.3	17.8	7.1	-1.1	33.5*	0.2	-27.5	1.7
NC(=O)CS(=O)(=O)c1ccc(Cl)cc1	2.9	2.9	-2.5	-0.8	40.1*	4.1	-55.6	-2.0
CC1=C(C(=O)OCc2ccccc2)C(c2ccc(C)cc2)NC(=O)N1 (centres undefined)	2.0	nt	nt	nt	nt	1.3	nt	nt
O=C(/C=C/c1cccc(Cl)c1)c1nc2ccccc2[nH]1	-14.9	2.8	-2.0	4.8	32.4*	3.0	14.4	5.3
CN(C)c1ccc(C2Nc3cccc4cccc(c34)N2)cc1	-9.0	23.5	0.7	2.0	37.4*	0.3	-11.2	-5.2
O=C(NNC(=O)c1cc(O)c(O)c(O)c1)NC1CCCCC1	1.1	-3.4	-12.4	-5.4	46.5*	0.7	11.4	-2.9
O=C(/C=C/c1ccccc1)c1cc(Br)ccc(=O)c1O	16.7	11.9	7.8	-0.3	54.5*	3.6	-28.9	-1.4
Cc1cc(NN)nc(NS(=O)(=O)c2ccc(Cl)cc2)n1	1.9	0.2	nt	-0.5	37.4*	1.2	21.7	-1.1
CC1(C)CC(=O)c2c(oc3cc(O)c(O)cc23)C1	1.3	-7.4	-10.4	0.8	83.0*	3.4	73.2*	-6.8
Cn1nc(-c2ccc(Cl)cc2)c2cc(C(=O)N3CCN(C(=O)c4ccco4)CC3)sc21	4.0	33.9	-5.6	0.7	-21.9	0.5	nt	nt
COc1cc(C(c2c(C)[nH][nH]c2=O)c2c(C)[nH][nH]c2=O)cc(Cl)c1O	0.4	-0.6	-2.6	-2.1	25.6	1.1	nt	nt
CCOC(=O)c1c(C)[nH]c(C)c1S(=O)(=O)N1CCCCC1	1.6	1.1	-6.0	-4.3	-7.9	1.1	nt	nt
Cc1ccc(S(=O)(=O)/N=C2/C=C(C3C(=O)CC(C)(C)CC3=O)C(=O)c3ccccc32)cc1	-1.0	36.9	-0.1	0.2	-0.7	2.9	nt	nt
Clc1ccc2nc(CSc3ncn[nH]3)cn2c1	2.2	8.1	0.8	0.1	43.2*	2.1	12.8	6.6
O=[N+]([O-])c1cc2c(cc1CN1CCN(c3ccc(F)cc3)CC1)OCO2	0.4	-0.2	-0.2	-0.3	9.4	1.1	nt	nt
O=C(c1cccc(S(=O)(=O)N2CCc3ccccc3C2)c1)N1CCN(c2ccc(O)cc2)CC1	2.5	0.8	0.3	1.9	35.6*	3.0	-4.8	4.2
O=C1C2CC=C(Cl)CC2C(=O)N1c1ncn[nH]1 (centres undefined)	-2.9	-1.7	-3.2	-1.3	52.9*	3.0	7.6	-5.6
Cc1cc(/C=C2\NC(=O)NC2=O)c(C)n1-c1cccnc1	-3.8	99.8*	0.3	7.9	-0.5	1.1	nt	nt
COc1ccccc1C(=O)CSc1nccn1C	-0.7	2.0	-0.1	-1.2	-0.2	2.8	nt	nt
CN=c1scc(C)n1/N=C/c1ccc(O)c(O)c1O	-0.8	15.0	1.2	4.3	47.4*	-4.2	22.2	-5.1
CCOC(=O)c1c(CN2CCCCC2)n(C)c2cc(Br)c(OC)cc12	-1.3	-0.1	6.7	1.0	-0.1	-0.3	nt	nt
NNc1ccc2c(C(F)(F)F)cc(C(F)(F)F)nc2n1	-20.2	1.6	-0.1	1.9	45.5*	0.8	24.1	-3.8
O=C(O)C(F)=C(c1ccccc1)c1ccccc1	0.4	20.3	-11.3	-0.7	nt	0.3	nt	nt
Cc1cc(C)c(C)c(S(=O)(=O)NCC(=O)Nc2ccccc2F)c1C	1.4	nt	nt	nt	-2.1	-0.1	nt	nt
Cc1cc(C)n(Cc2ccc(C(=O)Nc3ccc(Br)cc3C)o2)n1	1.3	32.5	3.5	-2.0	-1.9	2.7	nt	nt
